hDAT+cocaine – changed human dopamine transporter uptake under cocaine IC80; Q01959; hit rate 1.3% among 110,000; B-score at 10 µM; LLC-PK1 hDAT cells, [14C]-dopamine uptake with cocaine IC80; actives deviate in either direction;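 active means Z score or B-score, a plate-position-corrected score, falls beyond the plate's 99.7% confidence bounds, in either direction; inactive means both scores lie inside the 99.7% bounds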;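 further: scored against the spread of the other compound wells on the same plate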
D1 mod – D1 dopamine receptor (human) allosteric modulation; HEK293 D1, CRE-luciferase, dopamine EC30 potentiation; actives deviate in either direction; B-score at 10 µM; P21728; hit rate 5.9% among 58,000; AID 641;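 active means luminescence count or its row- and column-corrected plate score outside the 99.7% band of the plate's sample wells, on either side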
Target sequence (P21728 whole entry, looked up): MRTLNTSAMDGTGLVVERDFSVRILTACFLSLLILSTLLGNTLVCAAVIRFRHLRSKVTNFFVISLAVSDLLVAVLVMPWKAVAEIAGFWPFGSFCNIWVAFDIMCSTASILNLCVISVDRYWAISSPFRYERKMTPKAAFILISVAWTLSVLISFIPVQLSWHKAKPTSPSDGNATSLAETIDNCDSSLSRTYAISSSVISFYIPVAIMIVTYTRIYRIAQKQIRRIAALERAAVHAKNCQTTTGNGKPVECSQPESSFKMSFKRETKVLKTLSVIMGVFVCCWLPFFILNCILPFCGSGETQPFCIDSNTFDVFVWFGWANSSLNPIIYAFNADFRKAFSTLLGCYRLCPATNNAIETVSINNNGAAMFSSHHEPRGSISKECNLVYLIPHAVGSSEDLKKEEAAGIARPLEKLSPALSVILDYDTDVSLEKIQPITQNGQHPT
AP ELISA ortho – alternative pathway complement inhibition, orthogonal assay. Human serum alternative complement pathway, LPS-coated ELISA, C3 deposition; tested in compound mixtures. inhibition, % at 5 µM. AID 1235. hit rate 0.08% among 62,000;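 active means inhibition above 30% in each of the two pooled mixtures holding the compound, so the lower value exceeds 30%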;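 further: 0% = serum in Mg-EGTA without compound and 100% = EDTA serum blank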
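Assay system: Human serum alternative complement pathway, C3 deposition on LPS-coated wells | Incubation: 1 h serum-compound exposure at 37 °C | Doses: 5 µM per compound in ten-compound mixtures | Read-out: Percent inhibition | Technique: ELISA with HRP anti-human C3 antibody, TMB substrate, absorbance 450 nm | Replication: Two pool placements per compound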
HEK293 NFkB inh – lowers PMA/ionomycin-induced NF-kB signal in HEK293 cells. HEK-293 NF-kB luciferase reporter, luminescence. inhibition, % at 3 µM. hit rate 0.21% among 62,000. AID 465;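 active means inhibition above the mean of all tested compounds plus 3 SD, cut at about 40% in these data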;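 further: 0% = stimulated DMSO wells and 100% = 10 µM reference inhibitor 5653914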
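Signal: luciferase luminescence; Material: HEK-293 cells with stable firefly luciferase reporter driven by four HIV NF-kB elements; Probe or stimulus: PMA with ionomycin; Replication: tested once; Times: 1 h compound pretreatment, then 16 h stimulation at 37 °C, 5% CO2; Benchmarks: DMSO and 10 µM reference inhibitor; Evaluation: per-plate % inhibition versus controls.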
E coli RNAP – inhibitors of Escherichia coli RNA polymerase; P0A8V2; E. coli RNA polymerase, fluorescence transcription assay; inhibition, %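 (tested at 10 µM)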; hit rate 0.2% among 62,000; AID 559; in the data active means inhibition above about 20%;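 further: 0% = enzyme without compound and 100% = no enzyme blank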
An asterisk follows results filed as active; / = no result given. Shown is part of a subset that was picked to be rich in hits.

SMILES	hDAT+cocaine	D1 mod	AP ELISA ortho	HEK293 NFkB inh	E coli RNAP
CC(=O)c1cc2c(cc1NS(=O)(=O)c1ccc(C)cc1)OCO2	0.236	/	/	/	/
CSc1ccc(CNc2ccc(Cl)cc2)cc1	-0.582	/	/	/	/
COc1ccc(N2CCCn3c2nc2c3c(=O)n(Cc3ccccc3F)c(=O)n2C)cc1	/	/	1.6	10.3	-5.8
N=c1c2c(n(Cc3cccc(Cl)c3)c3c1CCC3)CCCC2	-9.29*	/	/	/	/
Clc1ccccc1CSc1ncn(-c2ccccc2)n1	-0.709	/	/	/	/
N=c1c2c(n(Cc3ccc(Cl)cc3)c3c1CCC3)CCC2	-6.7*	-3.47	12.7	22.3	-4.8
OCc1cn(-c2ccccc2)nc1-c1ccc2c(c1)OCCO2	-1.02	0.0452	-0.7	-27.3	13.1
CCOc1ccc(NC(=O)C2CC=CCC2C(=O)O)cc1 (stereo unspecified)	-0.991	0.271	15.2	8.6	1.2
C=CCn1c(SCc2nc(N)nc(N(C)C)n2)nnc1-c1cccnc1	/	-6.03*	12.1	13.8	4.2
CN(C1CCS(=O)(=O)C1)S(=O)(=O)c1ccc(N2CCCC2=O)cc1 (stereo unspecified)	0.534	-0.374	7.1	9.5	21.3*
CC(=O)c1cccc(NC(=O)c2cnn3ccccc23)c1	0.97	-2.62*	2.8	-11.1	-1.2
O=C(CN1CCC(n2nnc3ccccc32)CC1)Nc1ccc2c(c1)CCC2	3.09*	/	1.3	6.0	9.8
C=CCn1c(CCC(=O)Nc2ccc(C)c(Cl)c2)nnc1SCC(=O)Nc1ccccc1C	0.714	/	/	/	/
Cc1ccc(C)c(S(=O)(=O)C(C#N)c2nc3ccccc3nc2N2CC(C)OC(C)C2)c1 (stereo unspecified)	0.169	-2.66*	13.3	2.2	-6.1
O=C(NCc1ccc(OC(F)(F)F)cc1)c1cc(-c2ccccc2)nn1CC1CC(c2cccnc2)=NO1 (stereo unspecified)	-0.994	/	/	/	/
CCOC(=O)c1c(NC(=O)Cn2nnc(-c3ccc(Cl)cc3)n2)sc(CC)c1C	0.144	/	/	/	/
Cn1cnc2c(sc3nc(N4CCOCC4)c4c(c32)CC(C)(C)OC4)c1=O	/	3.55*	10.0	8.7	0.0
NCCCC[C@@H]1NC(=O)c2cc([N+](=O)[O-])cc(I)c2SC[C@@H](C(=O)NCC(N)=O)NC(=O)CNC1=O	-0.0452	/	/	/	/
COc1ccc(C[C@@H]2CN3C(=NC[C@@H]3C)N2CCNC(=O)c2ccc(C)c(Br)c2)cc1	1.85e-05	/	/	/	/
Cc1nc2ccccc2c2oc(C(=O)NCC3COc4ccccc4O3)cc12 (stereo unspecified)	0.229	-3.52*	6.7	6.2	5.0
COc1ccccc1NC(=O)N(Cc1ccco1)Cc1cc2ccc(C)c(C)c2[nH]c1=O	2.58*	1.01	-0.3	15.9	3.1
Cc1csc(C(C#N)C(=O)c2cc3ccccc3o2)n1 (stereo unspecified)	-0.646	-3.82*	-4.2	-33.1	9.7
Cc1nc(SC2CCOC2=O)c2c(C)c(C)sc2n1 (stereo unspecified)	-0.487	/	/	/	/
COc1ccccc1NC(=O)NS(=O)(=O)c1ccc(C)cc1	0.222	/	/	/	/
O=C(/N=C1\NC(=O)C(F)(C(F)(F)F)S1)NC1CCCCC1 (stereo unspecified)	0.702	-0.912	8.1	14.5	25.5*
SMILES	hDAT+cocaine	D1 mod	AP ELISA ortho	HEK293 NFkB inh	E coli RNAP
Cc1ccc(Nc2cc(C)nn2-c2nc(C)cc(C)n2)cc1	-0.418	-0.551	13.3	12.0	5.9
COC(=O)c1ccccc1NC(=O)NCc1ccc2c(c1)OCO2	-0.0206	1.01	23.2	19.2	4.6
COc1ccc(-c2nnc(SCC(=O)N3CCc4ccccc4C3)o2)cc1	3.16*	2.25	14.5	-2.0	2.9
CC(C)C(=O)Nc1ccc(-c2nc3cccnc3o2)cc1	-0.675	-3.19*	15.5	-28.2	-24.0
COC(=O)C1=C(C)N(CCCC(=O)O)C(=O)NC1c1cccc(OC)c1 (stereo unspecified)	0.33	/	/	/	/
Cn1c(=O)[nH]c(=O)c2c1nc(N1CCCCCC1)n2CC(N)=O	-0.00163	/	/	/	/
Cc1ccccc1-c1nc2ccccc2c(=O)n1/N=C/c1ccccc1[N+](=O)[O-]	1.12*	/	/	/	/
O=C1NC(c2ccco2)Nc2ccccc21 (stereo unspecified)	0.419	-0.0685	10.8	3.7	-8.3
Cn1c(=O)cc(OCC(=O)NCCCN2CCN(c3cccc(Cl)c3)CC2)c2ccccc21	-0.249	-5.26*	4.0	5.8	5.5
CN1CCN(c2oc(-c3ccco3)nc2S(=O)(=O)c2ccccc2)CC1	-0.249	-1.72	6.7	9.6	3.8
Cc1ccc(N2CC3=C(C2=O)C(c2ccccc2)NC(=O)N3C)cc1 (stereo unspecified)	-1.51*	/	/	/	/
O=C(COc1ccc(S(=O)(=O)NC2CCCCC2)cc1Cl)N1CCN(c2ccccc2)CC1	0.625	/	/	/	/
CC1=NC(Nc2nc(C)c3ccccc3n2)=NC(C)(C)C1	0.29	-4.08*	6.6	5.1	7.8
O=C(c1ccccc1CCc1ccccc1)N1CCOCC1	-6.81*	-0.793	2.7	12.6	5.0
Cc1c(Br)c([N+](=O)[O-])nn1C(C)C(=O)N1CCCc2ccccc21 (stereo unspecified)	-8.21*	/	/	/	/
CC1=C(C#N)C(Nc2cc(C)ccn2)(C(F)(F)F)C(=O)N1 (stereo unspecified)	0.355	/	/	/	/
Clc1ccc(-c2nnc(N3CCCC3)nn2)cc1	0.194	-2.48*	4.1	-23.9	5.5
COc1cccc(-n2nc(-c3ccnn3-c3ccc(C)cc3)c(=O)n(C)c2=O)c1	-0.815	/	/	/	/
CC(=O)n1cc([C@H]2C=C(C(=O)N3CCN(Cc4ccc5c(c4)OCO5)CC3)O[C@@H](OCCCCO)C2)c2ccccc21	2.49*	/	/	/	/
OCC[C@@H]1C[C@H](O)[C@@H](O)[C@@]2(CCCO2)O1	-0.174	/	/	/	/
CCO[C@@H]1OC(C(=O)N2CCN(Cc3ccc4c(c3)OCO4)CC2)=C[C@H](c2csc3ccccc23)[C@H]1CCCO	0.895	/	/	/	/
CCS(=O)(=O)N1CCN(S(=O)(=O)c2ccccc2)CC1	-9.55*	/	/	/	/
Cc1nn2cc(-c3ccc(-c4ccccc4)cc3)nc2s1	0.975	-3.96*	15.9	-34.0	0.8
Cc1nn2cc(-c3ccc(Cl)cc3)nc2s1	-0.297	/	12.2	-32.1	1.0
COc1cc(-c2nc(-c3ccc(C)nc3OC)no2)cc(OC)c1OC	/	-0.115	5.0	12.9	/
SMILES	hDAT+cocaine	D1 mod	AP ELISA ortho	HEK293 NFkB inh	E coli RNAP
O=c1c2ccccc2nnn1CSc1ccc2c(c1)OCCO2	0.048	-0.406	-4.3	-25.3	5.6
CCCc1cc(N2CCCC(C(=O)NCC)C2)n2ncnc2n1 (stereo unspecified)	-0.212	-0.0105	11.3	2.9	6.6
Clc1cccc(-c2ccc(/C=N/n3cnnc3)o2)c1	-0.0213	-5.09*	15.8	14.0	3.0
CCCCN(Cc1ccccc1)C(=O)C1CCN(S(=O)(=O)c2c(C)noc2C)CC1	-0.172	/	/	/	/
COc1ccc(-c2nnc(SCC(=O)/C(C#N)=C(\C)N)o2)cc1	-0.472	-3.21*	19.5	-37.0	0.5
Cc1nc2ccccc2c2oc(C(=O)Nc3ccc4c(c3)OCCO4)cc12	0.479	-2.54*	13.6	-4.9	1.7

Compound activity as filed in PubChem.
